Key:
Type in all cases: ADME, organism-based
Rattus norvegicus [1] = test: Distribution of Se-75 activity in Lung of female Sprague-Dawley Rat 5 min after iv administration of compound; details: in vivo
Procedure, shortened: (§1)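 Female Sprague-Dawley rats (100-300 g), five per group, got [75Se]selenonium salt in 0.2 mL saline (5-6 μCi) by lateral tail vein. They were killed by cardioectomy under chloroform anesthesia at the stated time. A sample of the large organ was weighed and gamma counted, and counts were converted to % injected dose/g. Values are mean and SEM of five.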

Rattus norvegicus [2] = test: Distribution of Se-75 activity in blood of female Sprague-Dawley Rat 120 min after iv administration compound; details: in vivo, 2 h
Procedure, shortened: (§2)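 Tail-vein injection of 5-6 μCi [75Se]selenonium salt in 0.2 mL saline into female Sprague-Dawley rats (100-300 g), five per group. Rats were killed by cardioectomy under chloroform anesthesia at the time point. Radioactivity was gamma counted and expressed as % injected dose/g, mean and SEM of five.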

Rattus norvegicus [3] = test: Distribution of Se-75 activity in blood of female Sprague-Dawley Rat 15 min after iv administration of compound; details: in vivo, 0.25 h; procedure, shortened: as §2
Rattus norvegicus [4] = test: Distribution of Se-75 activity in blood of female Sprague-Dawley Rat 240 min after iv administration of compound; details: in vivo, 4 h
Procedure, shortened: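 Female Sprague-Dawley rats (100-300 g) got 5-6 μCi of [75Se]selenonium salt in 0.2 mL saline via lateral tail vein. Groups of five were anesthetized with chloroform at set times and killed by cardioectomy. Tissues were rinsed, blotted and weighed, then gamma-counted. Values are % injected dose per gram, mean and SEM of five.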

Rattus norvegicus [5] = test: Distribution of Se-75 activity in Adrenal of female Sprague-Dawley Rat 120 min after iv administration of compound; details: in vivo, 2 h
Procedure, shortened: (§3)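 Female Sprague-Dawley rats (100-300 g), five per group, got [75Se]selenonium salt by lateral tail vein: 0.2 mL saline with 5-6 μCi. Groups were killed by cardioectomy under chloroform anesthesia at the set times. The organ was taken intact, rinsed with saline, blotted, weighed and gamma counted. Values are % injected dose/g, mean and SEM of five.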

Rattus norvegicus [6] = test: Distribution of Se-75 activity in Adrenal of female Sprague-Dawley Rat 240 min after iv administration of compound; details: in vivo, 4 h; procedure, shortened: as §3
Rattus norvegicus [7] = test: Distribution of Se-75 activity in Brain of female Sprague-Dawley Rat 120 min after iv administration of compound; details: in vivo, 2 h
Rattus norvegicus [8] = test: Distribution of Se-75 activity in Brain of female Sprague-Dawley Rat 240 min after iv administration of compound; details: in vivo, 4 h
Rattus norvegicus [9] = test: Distribution of Se-75 activity in Brain of female Sprague-Dawley Rat 30 min after iv administration of compound; details: in vivo, 0.5 h
Rattus norvegicus [10] = test: Distribution of Se-75 activity in Heart of female Sprague-Dawley Rat 120 min after iv administration of compound; details: in vivo, 2 h; procedure, shortened: as §3
Rattus norvegicus [11] = test: Distribution of Se-75 activity in Heart of female Sprague-Dawley Rat 240 min after iv administration of dose 5 uCi/0.2 mL; details: in vivo, 4 h; procedure, shortened: as §3
Rattus norvegicus [12] = test: Distribution of Se-75 activity in Kidney of female Sprague-Dawley Rat 120 min after iv administration of compound; details: in vivo, 2 h; procedure, shortened: as §3
Rattus norvegicus [13] = test: Distribution of Se-75 activity in Kidney of female Sprague-Dawley Rat 240 min after iv administration of compound; details: in vivo, 4 h; procedure, shortened: as §3
Rattus norvegicus [14] = test: Distribution of Se-75 activity in Kidney of female Sprague-Dawley Rat 15 min after iv administration of compound; details: in vivo, 0.25 h; procedure, shortened: as §3
Rattus norvegicus [15] = test: Distribution of Se-75 activity in Kidney of female Sprague-Dawley Rat 60 min after iv administration of compound; details: in vivo, 1 h; procedure, shortened: as §3
Rattus norvegicus [16] = test: Distribution of Se-75 activity in Liver of female Sprague-Dawley Rat 60 min after iv administration of compound; details: in vivo, 1 h; procedure, shortened: as §1
Rattus norvegicus [17] = test: Distribution of Se-75 activity in Lung of female Sprague-Dawley Rat 120 min after iv administration of compound; details: in vivo, 2 h; procedure, shortened: as §1
Rattus norvegicus [18] = test: Distribution of Se-75 activity in Lung of female Sprague-Dawley Rat 240 min after iv administration of compound; details: in vivo, 4 h; procedure, shortened: as §1
Rattus norvegicus [19] = test: Tissue radioactivity ratio in adrenal to Liver 240 min after Intravenous Injection in rats; details: in vivo, 4 h
Procedure, shortened: (§4)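 Same rat biodistribution: female Sprague-Dawley rats (100-300 g), 5-6 μCi [75Se]selenonium salt in 0.2 mL saline iv by tail vein, five per time point, killed by cardioectomy under chloroform. Ratios are tissue-to-tissue quotients of gamma-counted % injected dose per gram in each organ (adrenal, heart, kidney, liver, blood).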

Rattus norvegicus [20] = test: Tissue radioactivity ratio in adrenal to blood 15 min after Intravenous Injection in rats; details: other tissue, 0.25 h; procedure, shortened: as §4
Rattus norvegicus [21] = test: Tissue radioactivity ratio in adrenal to blood 240 min after Intravenous Injection in rats; details: other tissue, 4 h; procedure, shortened: as §4
Rattus norvegicus [22] = test: Tissue radioactivity ratio in adrenal to blood 60 min after Intravenous Injection in rats; details: other tissue, 1 h; procedure, shortened: as §4
Rattus norvegicus [23] = test: Distribution of Se-75 activity in Adrenal of female Sprague-Dawley Rat 120 min after iv administration compound; details: in vivo, 2 h; procedure, shortened: as §3
Rattus norvegicus [24] = test: Distribution of Se-75 activity in Adrenal of female Sprague-Dawley Rat 240 min after iv administration compound; details: in vivo, 4 h; procedure, shortened: as §3
Rattus norvegicus [25] = test: Distribution of Se-75 activity in Heart of female Sprague-Dawley Rat 120 min after iv administration compound; details: in vivo, 2 h; procedure, shortened: as §3
Rattus norvegicus [26] = test: Distribution of Se-75 activity in Heart of female Sprague-Dawley Rat 240 min after iv administration compound; details: in vivo, 4 h; procedure, shortened: as §3
Rattus norvegicus [27] = test: Distribution of Se-75 activity in blood of female Sprague-Dawley Rat 120 min after iv administration of compound; details: in vivo, 2 h; procedure, shortened: as §2
Rattus norvegicus [28] = test: Distribution of Se-75 activity in Brain of female Sprague-Dawley Rat 240 min after iv administration compound; details: in vivo, 4 h
Rattus norvegicus [29] = test: Distribution of Se-75 activity in Kidney of female Sprague-Dawley Rat 120 min after iv administration compound; details: in vivo, 2 h; procedure, shortened: as §3
Rattus norvegicus [30] = test: Distribution of Se-75 activity in Kidney of female Sprague-Dawley Rat 240 min after iv administration compound; details: in vivo, 4 h; procedure, shortened: as §3
Rattus norvegicus [31] = test: Distribution of Se-75 activity in Liver of female Sprague-Dawley Rat 60 min after iv administration of dcompound; details: in vivo, 1 h; procedure, shortened: as §1
Rattus norvegicus [32] = test: Distribution of Se-75 activity in Lung of female Sprague-Dawley Rat 120 min after iv administration compound; details: in vivo, 2 h; procedure, shortened: as §1
Rattus norvegicus [33] = test: Distribution of Se-75 activity in Lung of female Sprague-Dawley Rat 240 min after iv administration compound; details: in vivo, 4 h; procedure, shortened: as §1
Rattus norvegicus [34] = test: Distribution of Se-75 activity in Brain of female Sprague-Dawley Rat 120 min after iv administration compound; details: in vivo, 2 h

`C[Se+](C)CCc1ccc(O)c(O)c1.[Cl-]` showed a Dose/g (Rattus norvegicus [1]) of 1.25%, a Dose/g (Rattus norvegicus [2]) of 0.08% and a Dose/g (Rattus norvegicus [3]) of 0.3%. The Dose/g (Rattus norvegicus [4]) was 0.05%, the Dose/g (Rattus norvegicus [5]) was 0.73% and the Dose/g (Rattus norvegicus [6]) was 0.59%. For the same compound, the Dose/g (Rattus norvegicus [7]) was 0%, the Dose/g (Rattus norvegicus [8]) was 0% and the Dose/g (Rattus norvegicus [9]) was 0.01%. The Dose/g (Rattus norvegicus [10]) was 0.21%, the Dose/g (Rattus norvegicus [11]) was 0.16% and the Dose/g (Rattus norvegicus [12]) was 0.29%. It also gave a Dose/g (Rattus norvegicus [13]) of 0.18%, a Dose/g (Rattus norvegicus [14]) of 1.07% and a Dose/g (Rattus norvegicus [15]) of 0.59%. The Dose/g (Rattus norvegicus [16]) was 0.8%, the Dose/g (Rattus norvegicus [17]) was 0.2% and the Dose/g (Rattus norvegicus [18]) was 0.09%. For the same compound, the Ratio (Rattus norvegicus [19]) was 2.56, the Ratio (Rattus norvegicus [20]) was 2.9 and the Ratio (Rattus norvegicus [21]) was 11.8. The Ratio (Rattus norvegicus [22]) was 4.83.

`COc1ccc(CC[Se+](C)C)cc1OC.[I-]` showed a Dose/g (Rattus norvegicus [1]) of 1.44%, a Dose/g (Rattus norvegicus [3]) of 0.26% and a Dose/g (Rattus norvegicus [4]) of 0.03%. For the same compound, the Dose/g (Rattus norvegicus [23]) was 0.74%, the Dose/g (Rattus norvegicus [24]) was 0.64% and the Dose/g (Rattus norvegicus [25]) was 0.17%. The Dose/g (Rattus norvegicus [26]) was 0.06%, the Dose/g (Rattus norvegicus [27]) was 0.08% and the Dose/g (Rattus norvegicus [28]) was 0%. For the same compound, the Dose/g (Rattus norvegicus [9]) was 0.02%, the Dose/g (Rattus norvegicus [29]) was 0.33% and the Dose/g (Rattus norvegicus [14]) was 1.29%. It also gave a Dose/g (Rattus norvegicus [30]) of 0.16%, a Dose/g (Rattus norvegicus [15]) of 0.53% and a Dose/g (Rattus norvegicus [31]) of 0.62%. It also gave a Dose/g (Rattus norvegicus [32]) of 0.19%, a Dose/g (Rattus norvegicus [33]) of 0.07% and a Ratio (Rattus norvegicus [19]) of 3.55. For the same compound, the Ratio (Rattus norvegicus [20]) was 3.39, the Ratio (Rattus norvegicus [21]) was 21.33 and the Ratio (Rattus norvegicus [22]) was 5.92. It also gave a Dose/g (Rattus norvegicus [34]) of 0.01%.

Reference: ChEMBL document CHEMBL1122494, “New selenium-75 labeled radiopharmaceuticals: selenonium analogues of dopamine” (J Med Chem, 1983)
